From PubChem BioAssay
Kir21 inh: inhibitors of mouse Kir2.1 inward-rectifier potassium channel; Inward rectifier potassium channel 2 (Mus musculus), P35561; HEK293-Kir2.1, FluxOR thallium flux fluorescence; hits give low values; B-score at 10 µM; hit rate 0.85% among 310,000; AID 1672, 2009;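 active = fluorescence ratio B-score at or below minus 3 SD of library scores, with starting-brightness B-score within 2 SD, cut at about -4.2 in these data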;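 also: channel flux triggered by added potassium and thallium sulfate stimulus; B-score of peak minus minimum fluorescence over baseline after thallium stimulus; more negative B-score means stronger Kir2.1 block with less thallium influx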
KCNQ1 act: potentiators or activators of KCNQ1 channel, primary screen, cell-based, thallium flux, high-throughput; B-score at 10 µM; CHO-K1 KCNQ1, thallium flux FluxOR fluorescence; hits give high values; hit rate 0.35% among 310,000; Potassium voltage-gated channel subfamily KQT member 1 (Homo sapiens), P51787;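 active = fluorescence ratio B-score, a plate-corrected score, at least three library SD, with initial intensity B-score within 5 SD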
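Assay system: stable KCNQ1 CHO-K1 line; medium: assay buffer, equal DMSO in all wells; timing: 90 min dye loading and 20 min compound exposure, both at room temperature; technique: kinetic FluxOR thallium fluorescence, 10-s 1-Hz baseline, 110-s post-stimulus read; read-out basis: B score of baseline-normalized fluorescence ratio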
KCNK9 block: KCNK9 potassium channel inhibitors, primary screen, HEK293 cells, thallium flux | Potassium channel subfamily K member 9 (Homo sapiens), Q9NPC2 | FluxOR thallium flux fluorescence; hits give low values | B-score at 10 µM | hit rate 1.2% among 310,000 | AID 488922, 2010;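 active = ratio B-score over 3 SD below the library mean, with starting fluorescence within 5 SD of its mean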;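 also: negative B-score means less thallium flux so channel inhibition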
KCNK3 block: human KCNK3 channel inhibitors, primary screen, CHO cells, FluxOR thallium flux, B-score | Potassium channel subfamily K member 3 (Homo sapiens), O14649 | FluxOR fluorescence; hits give low values | B-score at 10 µM | hit rate 0.84% among 340,000 | AID 602410, 2012;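 active = B-score under library mean minus 4 SD, starting fluorescence ratio at most library mean plus 5 SD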;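 also: more negative B-score means stronger inhibition of thallium flux through KCNK3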
hERG protect: hERG rescue from dofetilide block, primary screen, cell-based, CHO-hERG, FluxOR thallium flux, dofetilide IC70; Voltage-gated inwardly rectifying potassium channel KCNH2 (Homo sapiens), Q12809; dofetilide IC70 present; activation (rescue from dofetilide block), less the hit threshold, % at 10 µM; hit rate 0.51% among 310,000;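 active = activation above the mean of controls blocked by dofetilide plus 5 SD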;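 also: thallium influx through hERG after potassium depolarization seen as dye fluorescence rise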
KCNQ1 block: inhibitors of human KCNQ1 channel, primary screen, cell-based, thallium flux, high-throughput; CHO-K1 KCNQ1, FluxOR thallium flux fluorescence; hits give high values; B-score at 10 µM; hit rate 1.3% among 310,000; AID 2642, 2010;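 active = compounds whose thallium flux B-score, printed positive for inhibition, exceeds three library SD while starting fluorescence stays within three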;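 also: channel opened by potassium depolarization with thallium stimulus after 20 min compound exposure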
* marks the source's active call; other numbers are inactive results; i = inactive; · = no result given. An excerpt weighted towards active compounds, which were near 3.8% of everything screened.

SMILES	Kir21 inh	KCNQ1 act	KCNK9 block	KCNK3 block	hERG protect	KCNQ1 block
Cc1ccccc1NC(=O)CN1C(=O)S/C(=C\c2ccc(-c3cccc(C(=O)O)c3C)o2)C1=O	-1.01	i	i	i	11.1*	i
CCCCCCCCCCC[N+](C)(C)CC/C=C1/c2ccccc2Sc2ccc(Cl)cc21	-0.29	9*	i	i	-11.1	i
CCCCOc1ccccc1N	0.32	i	i	i	5.9*	i
O=c1[nH]c(SCc2c(Cl)cccc2Cl)nc2ccccc12	-0.42	i	i	i	-21.8	i
CSc1nc2cc(Oc3cccc(Cl)c3Cl)c(Cl)cc2[nH]1	0.02	i	i	-11.3*	-8.5	14*
Cc1cc(O)c2c(c1)C(=O)c1cc(O)cc(O)c1C2=O	-0.11	i	i	i	-9.3	6*
O=C(Nc1ccc(Cl)c(Cl)c1)Nc1ccc(Br)cc1F	-0.41	i	i	i	-28.6	7*
O=C1CN(C(=S)NC(=O)c2ccc(-c3ccccc3)cc2)CCN1	-0.07	i	i	i	-7.5	i
COC1OC2COC(c3ccccc3)OC2C(O)C1NC(=O)c1ccccc1 (centres undefined)	·	·	·	i	·	·
COc1ccc(CCNc2nc(-c3ccc(O)cc3)cs2)cc1OC	-4.63*	i	i	i	-29.0	i
O=C(CNC(=O)c1ccc(Cl)cc1)c1ccccc1	0.47	i	i	i	-5.3	i
COc1cccc(CN(C)C(=S)Nc2ccc(C)c(C)c2)c1	0.05	i	i	i	4.7*	i
OCC1OC(Oc2c(Br)cc(Br)cc2Br)C(O)C(O)C1O (centres undefined)	·	·	·	i	·	·
O=S(=O)(NCc1csc(-c2cccs2)n1)c1cccc(C(F)(F)F)c1	-11.4*	i	i	i	-6.3	i
O=C(C[n+]1ccc(/C=C/c2ccccc2)cc1)c1ccc2c(c1)OCCO2	-0.2	i	i	i	-7.6	i
Cc1cc(C)c(S(=O)(=O)N2CCN(c3ccc([N+](=O)[O-])c(NCc4ccco4)c3)CC2)c(C)c1	-1.4	i	i	i	4.7*	i
Cc1cccc(C)c1OCC(O)CN1CCc2ccccc2C1 (centres undefined)	0.46	i	i	i	-10.6	i
Cc1ccc(S(=O)(=O)NCc2ccccc2)cc1C(=O)N(C)CC(=O)Nc1c(Cl)cccc1Cl	-0.38	i	i	i	-15.2	i
CC(C)(C)C1=CC=C(C(C)(C)C)C(=O)C1=O	0.55	i	i	·	-19.6	10*
CC1=C(C)C(=O)C(CCCCC#CCCCC#CCO)=C(C)C1=O	-1.39	i	i	-14.4*	-17.1	i
CN(C)c1ccc(CNCCC(Cc2ccccc2)c2ccco2)cc1 (centres undefined)	-4.66*	i	i	i	-19.6	i
CC(/C=C(\NC(=O)c1ccccc1)C(=O)N=Nc1c(O)[nH]c2ccc(C)cc12)=C\c1ccccc1	0.07	i	i	i	-22.8	6*
COc1ccc(NC(=O)c2ccc(Cl)c(S(=O)(=O)N3CCc4ccccc4C3)c2)cn1	-0.17	i	i	-10.2*	-13.2	i
Cc1ccc(C(=O)Sc2cccccc2=O)cc1	-2.49	15*	i	i	5.5*	i
CCCCCCc1cc2cc(S(=O)(=O)c3ccc(Cl)cc3)c(=O)oc2cc1O	1.56	i	i	i	-1.1	11*
SMILES	Kir21 inh	KCNQ1 act	KCNK9 block	KCNK3 block	hERG protect	KCNQ1 block
Nc1ncnc2c(C3OC(CO)C(O)C3O)c[nH]c12 (centres undefined)	·	·	·	i	·	·
CCCNC(=O)c1onc(CSc2cccc(OC)c2)c1C(=O)NCCC	-0.66	i	i	i	-5.2	i
N#Cc1cc([N+](=O)[O-])ccc1N1CCCC1	-1.05	i	i	i	-2.0	i
CSc1nnc(N2C(=O)C(O)=C(C(=O)c3ccco3)C2c2cccc(Cl)c2)s1 (centres undefined)	-3.54	i	i	i	-21.4	9*
O=[N+]([O-])/C=C\c1ccc(N2CCCC2)c(F)c1	-1.43	i	i	-9.59*	-12.5	i
C=CCn1c(=N)n(CC(O)COc2ccccc2OC)c2ccccc21 (centres undefined)	0.02	i	i	i	-11.1	i
COc1ccccc1Nc1nc(NCC2CCCO2)c2ccccc2n1 (centres undefined)	-11.6*	i	i	i	-19.2	i
Cc1ccc(OCCCCCCN2CCNCC2)c(Br)c1	-5.63*	i	i	i	-4.9	i
COc1ccc(NC(=O)CNC(=O)C2CCCCC2)cc1OC	·	·	·	i	·	·
CC1CCN(CC2C(=O)O[C@@H]3C[C@@]4(C)CCC[C@H](C)C4=C[C@H]23)CC(C)(C)C1 (some centres undefined)	-2.85	i	i	i	-9.4	i
Cc1cc(C)nc(NS(=O)(=O)c2ccc(NS(=O)(=O)c3ccsc3)cc2)n1	1.76	i	i	i	-4.6	i
COc1ccc(CNC(=S)Nc2ccccc2)cc1Cl	-1.42	i	i	i	-5.8	i
CN(NS(=O)(=O)c1ccc(Cl)cc1)c1nc(C(F)(F)F)nc2ccccc12	0.28	i	-7.61*	i	-20.4	i
O=C(O)COc1ccc(/C=C/c2nc(-c3ccccc3O)n[nH]2)cc1	0.59	i	i	i	-6.9	i
C/C(=N\N=C(c1ccccc1)c1ccccc1)c1ccco1	1.84	i	i	i	-14.8	7*
